Test results reported in ChEMBL document CHEMBL1154778, “Synthesis and biological evaluation of C-5 methyl substituted 4-arylthio and 4-aryloxy-3-Iodopyridin-2(1H)-one type anti-HIV agents” (J Med Chem, 2009).

How the values were obtained:
[1] = test system: Human immunodeficiency virus 1; test: Antiviral activity against HIV1 HXB2 harboring K103N mutant reverse transcriptase infected in human MT4 cells after 5 days by MTT assay; type: functional, organism-based; conditions: Human immunodeficiency virus 1, HXB2, MT4, 120 h
Procedure, shortened: (§1)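 Mutant viruses were made by recombining the mutant PR-RT sequence into a PR-RT-deleted HIV-1 HXB2 proviral clone. MT4 cells were grown in RPMI 1640 with 10% FCS and antibiotics. Virus at 200 CCID50/well and 30000 cells/well were incubated with varied compound concentrations for 5 days at 37 °C, 5% CO2. MTT viability gave IC50, the concentration giving 50% infection versus the drug-free control.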

[2] = Selectivity index, ratio of CC50 for human MT4 cells to IC50 for HIV-1 LAI harboring wild type reverse transcriptase infected in human MT4 cells; type: functional
Procedure, shortened: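 Cytotoxicity was measured in mock-infected MT4 cultures (30000 cells/well) given the same compound concentration range, run in parallel with the infected cultures for 5 days at 37 °C, 5% CO2, with MTT viability. CC50 was the concentration reducing viability by 50% versus the drug-free control. SI was CC50 divided by IC50 against HIV-1 LAI.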

[3] = test system: Human immunodeficiency virus 1; test: Antiviral activity against HIV1 HXB2 harboring Y188L mutant reverse transcriptase infected in human MT4 cells after 5 days by MTT assay; type: functional, organism-based; conditions: Human immunodeficiency virus 1, HXB2, MT4, 120 h; procedure, shortened: as §1
[4] = test system: Human immunodeficiency virus 1; test: Antiviral activity against HIV1 HXB2 harboring Y181C mutant reverse transcriptase infected in human MT4 cells after 5 days by MTT assay; type: functional, organism-based; conditions: Human immunodeficiency virus 1, HXB2, MT4, 120 h; procedure, shortened: as §1
[5] = test system: Human immunodeficiency virus 1; test: Antiviral activity against HIV-1 LAI harboring wild type reverse transcriptase infected in human MT4 cells after 5 days by MTT assay; type: functional, organism-based; conditions: Human immunodeficiency virus 1, LAI, MT4, 120 h
Procedure, shortened: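 MT4 cells were kept in RPMI 1640 with 10% fetal calf serum and antibiotics at 37 °C, 5% CO2. A range of compound concentrations was incubated with HIV-1 LAI at 200 CCID50/well and 30000 MT4 cells/well for 5 days at 37 °C. Cell viability was read by MTT, and IC50 was the concentration giving 50% infection versus the drug-free control.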

Structure (SMILES) | IC50 [1] [nM] | Ratio CC50/IC50 [2] | IC50 [3] [nM] | IC50 [4] [nM] | IC50 [5] [nM]
Cc1cc(C)cc(Oc2c(CSCc3ccccc3)c(C)[nH]c(=O)c2I)c1 | 7.94 | >15849 | 31.6 | 15.8 | 6.3
Cc1cc(C)cc(Oc2c(-n3ccnc3C#N)c(C)[nH]c(=O)c2I)c1 | 12.5 | >15848 | 125 | 39.8 | 6.3
Cc1cc(C)cc(Oc2c(COCc3cccs3)c(C)[nH]c(=O)c2I)c1 | 6.3 | >15849 | 50.1 | 31.6 | 6.3
Cc1cc(C)cc(Oc2c(CN3CCOC(CC#N)C3)c(C)[nH]c(=O)c2I)c1 (stereo not given) | 6.3 | >15849 | 100 | 31.6 | 6.3
Cc1cc(C)cc(Oc2c(CN3CCC(OC(N)=O)CC3)c(C)[nH]c(=O)c2I)c1 | 1.99 | 7943 | 50.1 | 25.1 | 6.3
Cc1cc(C)cc(Oc2c(CN3CCSCC3)c(C)[nH]c(=O)c2I)c1 | 7.94 | >15849 | 125 | 39.8 | 6.3
Cc1cc(C)cc(Oc2c(Cn3cncc3C)c(C)[nH]c(=O)c2I)c1 | 10 | >19952 | 125 | 31.6 | 5.01
CCOC(=O)CC1CN(Cc2c(C)[nH]c(=O)c(I)c2Oc2cc(C)cc(C)c2)CCO1 (stereo not given) | 1.99 | >15849 | 50.1 | 25.1 | 6.3
Cc1cc(C)cc(Sc2c(CSc3nccs3)c(C)[nH]c(=O)c2I)c1 | 7.94 | 15849 | 3160 | 199 | 5.01
Cc1cc(C)cc(Sc2c(CN3CCC(C(N)=O)CC3)c(C)[nH]c(=O)c2I)c1 | 10 | >19953 | 1260 | 158 | 5.01
COCC1CCN(Cc2c(C)[nH]c(=O)c(I)c2Sc2cc(C)cc(C)c2)CC1 | 19.9 | 7943 | 3160 | 630 | 5.01
COC1CCCN(Cc2c(C)[nH]c(=O)c(I)c2Sc2cc(C)cc(C)c2)C1 (stereo not given) | 3.16 | >19953 | 125 | 25.1 | 5.01
Cc1cc(C)cc(Sc2c(Cn3nc(CC#N)nc3C)c(C)[nH]c(=O)c2I)c1 | 25.1 | >19953 | 199 | 39.8 | 5.01
Cc1cc(C)cc(Oc2c(CN3CCSC3)c(C)[nH]c(=O)c2I)c1 | 15.8 | >15848 | 251 | 39.8 | 6.3
Cc1cc(C)cc(Oc2c(Cn3cccn3)c(C)[nH]c(=O)c2I)c1 | 6.3 | >19952 | 316 | 31.6 | 5.01
COC1CCCN(Cc2c(C)[nH]c(=O)c(I)c2Oc2cc(C)cc(C)c2)C1 (stereo not given) | 6.3 | >15849 | 39.8 | 15.8 | 6.3
Cc1cc(C)cc(Sc2c(CN3CCC(O)CC3)c(C)[nH]c(=O)c2I)c1 | 12.5 | >19953 | 3980 | 316 | 5.01
Cc1cc(C)cc(Oc2c(Cn3cncc3-c3ccccc3)c(C)[nH]c(=O)c2I)c1 | 7.94 | >15858 | 31.6 | 31.6 | 6.3
Cc1cc(C)cc(Oc2c(CNC(=O)c3cc4ccccc4o3)c(C)[nH]c(=O)c2I)c1 | 199 | >15849 | 158 | 31.6 | 6.3
